Experimental findings from ChEMBL document CHEMBL4732088, “Identification and optimization of piperlongumine analogues as potential antioxidant and anti-inflammatory agents via activation of Nrf2” (Eur J Med Chem, 2021) are described below.

The subject of data set [1] is PC-12. The data set is described as follows: Neuroprotective activity against H2O2-induced cell damage in rat PC12 cells preincubated for 24 hrs followed by H2O2 treatment by MTT assay. The class given is functional, cell-based. Particulars: dose 5-20 µM. Put shortly: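 PC12 cells pretreated 24 h with compound (5, 10, 20 μM), then H₂O₂ (200 μM) or 6-OHDA (150 μM); viability by MTT; mean ± SD, three independent experiments.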
(In general: Formazan colour is commonly taken as a measure of viable cells.)

The subject of data set [2] is PC-12. The data set is described as follows: Cytoprotective activity against 6-OHDA-induced neurotoxicity in rat PC12 cells assessed as reduction in LDH release at 5 to 20 uM preincubated for 24 hrs followed by 6-OHDA treatment by LDH assay. The class given is functional, cell-based. Particulars: dose 5-20 µM. In outline:
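PC12 cells pretreated with compound (5, 10, 20 μM) for 24 h, then H₂O₂ or 6-OHDA; membrane damage read as LDH leakage; mean ± SD of three independent experiments.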
On the technique in general: LDH in the medium is a marker of cell lysis.

The subject of data set [3] is PC-12. Put plainly: Protection against H2O2-induced mitochondrial dysfunction in rat PC12 cells assessed as change in mitochondrial membrane potential at 10 uM pretreated with compound followed by H2O2 addition by JC-1 staining based flow cytometry (reference value: 78.7 %). Type of data set: functional. In outline:
(§1)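 Mitochondrial membrane potential in PC12 cells pretreated with compound (5, 10, 20 μM), then exposed to H₂O₂ (200 μM) or 6-OHDA (150 μM). JC-1 staining, red-to-green fluorescence shift read by flow cytometry. Mean ± SD, n = 3.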

For data set [4], the system named is PC-12. The data set is described as follows: Protection against 6-OHDA-induced mitochondrial dysfunction in rat PC12 cells assessed as change in mitochondrial membrane potential loss at 10 uM pretreated with compound followed by 6-OHDA addition by JC-1 staining based flow cytometry (reference value: 26.8 %). Type of data set: functional. Put shortly: as §1
(A flow cytometer gives signals particle by particle.)

Data set [5] concerns PC-12. Put plainly: Protection against H2O2-induced apoptosis in rat PC12 cells assessed as early apoptotic cells at 20 uM incubated for 24 hrs by annexin V FITC/propidium iodide staining based flow cytometry (reference value: 3.9 %). Type of data set: functional.
Data set [6] deals with PC-12. Put plainly: Protection against 6-OHDA-induced apoptosis in rat PC12 cells assessed as early apoptotic cells at 10 uM incubated for 24 hrs by annexin V FITC/propidium iodide staining based flow cytometry (reference value: 19.2 %). Type of data set: functional.
Data set [7] deals with PC-12. Put plainly: Neuroprotective activity against H2O2-induced apoptosis in rat PC12 cells assessed as reduction in apoptotic nuclei at 5 to 20 uM pretreated with compound followed by H2O2 addition by Hoechst 33342 staining based fluorescence microscopy analysis. Type of data set: functional, cell-based. Particulars: dose 5-20 µM. In outline:
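PC12 cells pretreated with compound before H₂O₂ or 6-OHDA; nuclei stained with Hoechst 33342, imaged on a high-content system with phase-contrast views; apoptotic nuclei scored as bright condensed aggregates; n = 3.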

Data set [8] deals with PC-12. Put plainly: Prevention of H2O2-induced calcium overload in rat PC12 cells assessed as reduction in intracellular free calcium by measuring mean fluorescence intensity at 20 uM pretreated with compound followed by H2O2 addition by Fluo-3AM based fluorescence assay (reference value: 17791.36%). The class given is functional. Particulars: time 24 hrs.
Data set [9] concerns PC-12. Put plainly: Prevention of 6-OHDA-induced calcium overload in rat PC12 cells assessed as reduction in intracellular free calcium by measuring mean fluorescence intensity at 20 uM pretreated with compound followed by 6-OHDA addition measured after 24 hrs by Fluo-3AM based fluorescence assay (reference value: 6708.18%). The class given is functional.
For data set [10], the target named is T1, Nuclear factor erythroid 2-related factor 2 (Rattus norvegicus) (UniProt O54968).
T1 sequence (whole entry): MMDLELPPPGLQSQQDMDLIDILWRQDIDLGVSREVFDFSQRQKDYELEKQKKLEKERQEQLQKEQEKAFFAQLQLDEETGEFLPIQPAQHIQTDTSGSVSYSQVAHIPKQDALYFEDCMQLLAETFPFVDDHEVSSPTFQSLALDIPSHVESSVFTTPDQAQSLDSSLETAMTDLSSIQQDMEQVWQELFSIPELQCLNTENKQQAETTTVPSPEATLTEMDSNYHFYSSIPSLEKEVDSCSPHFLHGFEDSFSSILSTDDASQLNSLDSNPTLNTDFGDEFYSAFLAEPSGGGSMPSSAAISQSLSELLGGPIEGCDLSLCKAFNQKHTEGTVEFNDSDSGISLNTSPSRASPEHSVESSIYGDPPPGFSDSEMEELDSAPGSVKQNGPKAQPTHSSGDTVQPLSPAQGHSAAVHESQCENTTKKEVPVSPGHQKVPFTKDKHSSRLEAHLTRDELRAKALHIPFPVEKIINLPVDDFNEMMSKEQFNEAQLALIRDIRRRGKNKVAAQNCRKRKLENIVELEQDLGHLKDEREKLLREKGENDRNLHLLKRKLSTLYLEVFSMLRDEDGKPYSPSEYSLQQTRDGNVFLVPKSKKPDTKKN
Put plainly: Activation of Nrf2 in rat PC12 cells assessed as increase in NQO1 protein level at 20 uM after 24 hrs by Western blot analysis. Type of data set: cell-based. Particulars: PC-12, filed as activator.

Data set [11] concerns the target T1, Nuclear factor erythroid 2-related factor 2 (Rattus norvegicus). The data set is described as follows: Activation of Nrf2 in rat PC12 cells assessed as increase in NQO1 protein level after 24 hrs by Western blot analysis. Type of data set: cell-based. Particulars: PC-12, filed as activator, dose 5-20 µM. In outline:
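PC12 cells treated with compound for 24 h at rising concentrations; NQO1, HO-1, TrxR1, GCLM, GCLC protein detected by Western blot.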

For data set [12], the target named is T2, Nuclear factor erythroid 2-related factor 2 (Mus musculus) (UniProt Q60795).
T2 sequence (whole entry): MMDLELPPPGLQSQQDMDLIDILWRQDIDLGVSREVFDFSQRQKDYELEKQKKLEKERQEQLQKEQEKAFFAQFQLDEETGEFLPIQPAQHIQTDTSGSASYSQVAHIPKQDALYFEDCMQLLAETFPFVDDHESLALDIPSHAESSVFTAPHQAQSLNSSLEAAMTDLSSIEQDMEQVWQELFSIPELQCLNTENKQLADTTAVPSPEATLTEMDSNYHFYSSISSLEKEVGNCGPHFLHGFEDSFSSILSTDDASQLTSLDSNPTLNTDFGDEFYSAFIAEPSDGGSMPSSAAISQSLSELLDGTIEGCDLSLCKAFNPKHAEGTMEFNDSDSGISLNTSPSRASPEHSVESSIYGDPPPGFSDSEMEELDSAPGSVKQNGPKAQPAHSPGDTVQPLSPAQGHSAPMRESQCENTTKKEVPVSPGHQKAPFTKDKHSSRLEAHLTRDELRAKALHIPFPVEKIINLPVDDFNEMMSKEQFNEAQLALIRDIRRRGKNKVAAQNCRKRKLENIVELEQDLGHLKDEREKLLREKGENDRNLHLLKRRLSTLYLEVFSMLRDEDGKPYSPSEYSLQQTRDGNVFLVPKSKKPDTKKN
Put plainly: Activation of Nrf2 in mouse BV2 cells assessed as upregulation of GCLC protein expression after 24 hrs by Western blot analysis. Particulars: BV-2, filed as activator, dose 5-20 µM. The class given is cell-based. In outline: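 BV2 microglia exposed to compound for 24 h over a concentration series; Nrf2, NQO1, HO-1, TrxR1, GCLM and GCLC protein levels read by Western blot.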

The nature of data set [13]: Effective permeability of compound by PAMPA-BBB assay. Type of data set: ADME. Particulars: read-out: Peff.
The next data set deals with BV-2. Put plainly: Antiinflammatory activity in mouse BV2 cells transfected with Nrf2 siRNA assessed as inhibition of LPS-induced IL-6 production at 20 uM pretreated with compound followed by LPS stimulation for 18 hrs.

The source made the active and inactive calls. No cut-off for these calls is given here.

Take `CCN(C)C(=O)N1CCN(C(=O)/C=C/c2ccc(F)cc2)C1=O`: the Activity entry in the data set with PC-12 [1] is “Dose-dependent effect”; with PC-12 [3] it was 90.2%; in the data set with PC-12 [4], 16.3%; in the data set with PC-12 [5], 2.3%; in the data set with PC-12 [6] it was 7.4%; in [11], “Dose-dependent effect”. For the same compound, the Activity result in data set [12] was “Dose-dependent effect”. Moreover, the outcome (in the data set with PC-12 [2]; in the data set with PC-12 [7]; in [10]) was Active. Besides, the Flu intensity turned out to be 6730.32 in the data set with PC-12 [8] and 4161.82 with PC-12 [9]. The Papp in data set [13] is 6.78 ×10⁻⁶ cm/s. In the data set on BV-2, the outcome was inactive.
